Laboratory results from ChEMBL document CHEMBL4364267, “Hydrogen sulfide donating ent-kaurane and spirolactone-type 6,7-seco-ent-kaurane derivatives: Design, synthesis and antiproliferative properties” (Eur J Med Chem, 2019).
pIC50: −log10 of the molar value. Calls of active or inactive are those of the source. The rule behind the calls is not given here.

Key:
[1] = test system: Bel-7402; assay: Antiproliferative activity against human Bel7402 cells assessed as reduction in cell viability after 72 hrs by MTT assay; format: functional, cell-based; conditions: Bel-7402, 72 h
Procedure, shortened: (§1)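 MTT assay over 72 h, compounds at 64, 16, 4, 1, 0.25, 0.0625 and 0.015625 μM. MTT solution (5 mg/mL) and DMSO added afterwards, 10 min at room temperature, absorbance read at 490 nm. IC50 calculated as the mean ± SD of three independent experiments.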

[2] = test system: L02; assay: Cytotoxicity against human L02 cells assessed as reduction in cell viability after 72 hrs by MTT assay; format: cell-based; conditions: L02, 72 h; procedure, shortened: as §1
[3] = test system: K562; assay: Antiproliferative activity against human K562 cells assessed as reduction in cell viability after 72 hrs by MTT assay; format: functional, cell-based; conditions: K562, 72 h; procedure, shortened: as §1
[4] = test system: PBMC; assay: Cytotoxicity against human PBMC assessed as reduction in cell viability after 72 hrs by MTT assay; format: cell-based; procedure, shortened: as §1
[5] = test system: A549; assay: Antiproliferative activity against human A549 cells assessed as reduction in cell viability after 72 hrs by MTT assay; format: functional, cell-based; conditions: A549, 72 h; procedure, shortened: as §1
[6] = test system: SGC-7901; assay: Antiproliferative activity against human SGC7901 cells assessed as reduction in cell viability after 72 hrs by MTT assay; format: functional, cell-based; conditions: SGC-7901, 72 h; procedure, shortened: as §1
[7] = Induction of H2S generation in PBS containing Na2S and MB+ cocktail in presence of TCEP/L-cysteine measured at 15 to 20 mins after 20 mins compound incubation by methylene blue dye based UV-Vis spectrophotometric method; format: functional
Procedure, shortened: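 Na2S standards (5–150 μM) in sodium phosphate buffer reacted 20 min at room temperature with methylene blue cocktail (FeCl3/HCl, N,N-dimethyl-1,4-phenylenediamine/HCl, Zn(OAc)2) to build a 670 nm calibration curve. Compounds from 40 mM THF stock added to phosphate buffer with 1 mM TCEP or L-cysteine. Aliquots taken into the cocktail at set times, incubated 20 min, read at 670 nm. Mean of three experiments.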

Oc1ccc(-c2cc(=S)ss2)cc1
pIC50 [1]: < 4.30 | pIC50 [2]: < 4.30 | pIC50 [3]: < 4.30 | pIC50 [4]: < 4.30 | pIC50 [5]: < 4.30 | pIC50 [6]: < 4.30

C=C1C(=O)[C@]23[C@H](OC(=O)CCC(=O)Oc4ccc(-c5cc(=S)ss5)cc4)[C@H]1CC[C@H]2[C@@]12CO[C@]3(O)[C@@H](O)[C@@H]1C(C)(C)CC[C@@H]2OC(C)=O
pIC50 [1]: 5.54 | pIC50 [2]: 4.63 | pIC50 [3]: 5.60 | pIC50 [4]: 4.36 | pIC50 [5]: 5.20 | pIC50 [6]: 5.26

C=C1C(=O)[C@]23[C@H](O)[C@H]1CC[C@H]2[C@@]12CO[C@@]3(O)[C@@H](O)[C@@H]1C(C)(C)CC[C@@H]2OC(C)=O
pIC50 [1]: 5.44 | pIC50 [2]: 4.65 | pIC50 [3]: 5.31 | pIC50 [4]: < 4.30 | pIC50 [5]: 4.87 | pIC50 [6]: 5.19

C=C1C(=O)[C@]23[C@H](OC(=O)CCCCC4CCSS4)[C@H]1CC[C@H]2[C@@]12CO[C@]3(O)[C@@H](O)[C@@H]1C(C)(C)CC[C@@H]2OC(C)=O (stereo partly drawn)
pIC50 [1]: 5.65 | pIC50 [2]: 4.39 | pIC50 [3]: 5.55 | pIC50 [4]: 4.54 | pIC50 [5]: 5.06 | Activity [7]: Active | pIC50 [6]: 5.22

C=C1C(=O)[C@]23[C@H](OC(=O)CCCC(=O)Oc4ccc(-c5cc(=S)ss5)cc4)[C@H]1CC[C@H]2[C@@]12CO[C@]3(O)[C@@H](O)[C@@H]1C(C)(C)CC[C@@H]2OC(C)=O
pIC50 [1]: 5.71 | pIC50 [2]: 4.83 | pIC50 [3]: 5.69 | pIC50 [4]: < 4.30 | pIC50 [5]: 5.01 | pIC50 [6]: 5.27

C=C1C(=O)[C@]23[C@H](OC(=O)CCC(=O)Oc4ccc(-c5cc(=S)ss5)cc4)[C@H]1CC[C@H]2[C@@]12CO[C@]3(O)[C@@H](O)[C@@H]1C(C)(C)CCC2=O
pIC50 [1]: 5.45 | pIC50 [2]: < 4.30 | pIC50 [3]: 5.44 | pIC50 [4]: 4.53 | pIC50 [5]: 5.01 | pIC50 [6]: 4.90

C=C1C(=O)[C@]23[C@H](OC(=O)CCCC(=O)Oc4ccc(-c5cc(=S)ss5)cc4)[C@H]1CC[C@H]2[C@@]12CO[C@]3(O)[C@@H](O)[C@@H]1C(C)(C)CCC2=O
pIC50 [1]: 5.52 | pIC50 [2]: 4.68 | pIC50 [3]: 5.42 | pIC50 [4]: 4.76 | pIC50 [5]: 5.36 | pIC50 [6]: 5.18

C=C1C(=O)[C@]23[C@H](O)[C@H]1CC[C@H]2[C@@]12CO[C@]3(O)[C@@H](O)[C@@H]1C(C)(C)CC[C@@H]2O [ORIDONIN]
pIC50 [1]: 5.08 | pIC50 [2]: 4.73 | pIC50 [4]: < 4.30 | pIC50 [5]: 4.75 | pIC50 [6]: 5.10

C=C1C(=O)[C@@]23C(=O)OC[C@]4(C(=O)CCC(C)(C)[C@H]4C=O)[C@@H]2CC[C@@H]1[C@H]3OC(=O)c1ccccc1C(=O)Oc1ccc(-c2cc(=S)ss2)cc1
pIC50 [1]: 5.49 | pIC50 [2]: 4.58 | pIC50 [3]: 5.37 | pIC50 [4]: 4.50 | pIC50 [5]: 5.13 | Activity [7]: Active | pIC50 [6]: 5.23

C=C1C(=O)[C@@]23C(=O)OC[C@]4(C(=O)CCC(C)(C)[C@H]4C=O)[C@@H]2CC[C@@H]1[C@H]3OC(=O)CCC(=O)Oc1ccc(-c2cc(=S)ss2)cc1
pIC50 [1]: 5.86 | pIC50 [2]: 4.74 | pIC50 [3]: 5.74 | pIC50 [4]: 4.78 | pIC50 [5]: 5.26 | Activity [7]: Active | pIC50 [6]: 5.37

C=C1C(=O)[C@@]23C(=O)OC[C@]4([C@@H](OC(C)=O)CCC(C)(C)[C@H]4C=O)[C@@H]2CC[C@@H]1[C@H]3O
pIC50 [1]: < 4.30 | pIC50 [2]: < 4.30 | pIC50 [3]: 5.05 | pIC50 [4]: < 4.30 | pIC50 [5]: 4.56 | pIC50 [6]: 4.30

C=C1C(=O)[C@@]23C(=O)OC[C@]4(C(=O)CCC(C)(C)[C@H]4C=O)[C@@H]2CC[C@@H]1[C@H]3O
pIC50 [1]: 5.33 | pIC50 [2]: 4.53 | pIC50 [3]: 5.49 | pIC50 [4]: < 4.30 | pIC50 [5]: 5.27 | pIC50 [6]: 4.71

C=C1C(=O)[C@@]23C(=O)OC[C@]4(C(=O)CCC(C)(C)[C@H]4C=O)[C@@H]2CC[C@@H]1[C@H]3OC(=O)CCCCC1CCSS1 (stereo partly drawn)
pIC50 [1]: 5.59 | pIC50 [2]: 4.70 | pIC50 [3]: 5.59 | pIC50 [4]: < 4.30 | pIC50 [5]: 5.10 | Activity [7]: Active | pIC50 [6]: 5.19

O=c1[nH]cc(F)c(=O)[nH]1 [FLUOROURACIL]
pIC50 [1]: 4.75 | pIC50 [2]: < 4.30 | pIC50 [3]: 5.40 | pIC50 [4]: < 4.30 | pIC50 [6]: 5.20

C=C1C(=O)[C@@]23C(=O)OC[C@]4([C@@H](OC(C)=O)CCC(C)(C)[C@H]4C=O)[C@@H]2CC[C@@H]1[C@H]3OC(=O)CCC(=O)Oc1ccc(-c2cc(=S)ss2)cc1
pIC50 [1]: 5.01 | pIC50 [2]: < 4.30 | pIC50 [3]: 4.82 | pIC50 [4]: 4.59 | pIC50 [5]: 4.56 | Activity [7]: Active | pIC50 [6]: 4.75

C=C1C(=O)[C@]23[C@H](OC(=O)c4ccccc4C(=O)Oc4ccc(-c5cc(=S)ss5)cc4)[C@H]1CC[C@H]2[C@@]12CO[C@]3(O)[C@@H](O)[C@@H]1C(C)(C)CC[C@@H]2OC(C)=O
pIC50 [1]: 5.11 | pIC50 [2]: < 4.30 | pIC50 [3]: 4.94 | pIC50 [4]: 4.40 | pIC50 [5]: 4.78 | Activity [7]: Active | pIC50 [6]: 4.91

C=C1C(=O)[C@@]23C(=O)OC[C@]4([C@@H](OC(C)=O)CCC(C)(C)[C@H]4C=O)[C@@H]2CC[C@@H]1[C@H]3OC(=O)CCCCC1CCSS1 (stereo partly drawn)
pIC50 [1]: 5.34 | pIC50 [2]: 4.44 | pIC50 [3]: 5.17 | pIC50 [4]: < 4.30 | pIC50 [5]: 4.70 | Activity [7]: Active | pIC50 [6]: 5.00

O=C(O)CCCCC1CCSS1 (stereo not drawn) [LIPOIC ACID, ALPHA]
pIC50 [1]: < 4.30 | pIC50 [2]: < 4.30 | pIC50 [3]: < 4.30 | pIC50 [4]: < 4.30 | pIC50 [5]: < 4.30 | pIC50 [6]: < 4.30

C=C1C(=O)[C@]23[C@H](O)[C@H]1CC[C@H]2[C@@]12CO[C@]3(O)[C@@H](O)[C@@H]1C(C)(C)CCC2=O
pIC50 [1]: 5.41 | pIC50 [2]: 4.63 | pIC50 [3]: 5.40 | pIC50 [4]: < 4.30 | pIC50 [5]: 5.01 | pIC50 [6]: 4.78

C=C1C(=O)[C@]23[C@H](OC(=O)c4ccccc4C(=O)Oc4ccc(-c5cc(=S)ss5)cc4)[C@H]1CC[C@H]2[C@@]12CO[C@]3(O)[C@@H](O)[C@@H]1C(C)(C)CCC2=O
pIC50 [1]: 5.27 | pIC50 [2]: 4.37 | pIC50 [3]: 5.32 | pIC50 [4]: < 4.30 | pIC50 [5]: 5.11 | Activity [7]: Active | pIC50 [6]: 4.83

C=C1C(=O)[C@@]23C(=O)OC[C@]4([C@@H](OC(C)=O)CCC(C)(C)[C@H]4C=O)[C@@H]2CC[C@@H]1[C@H]3OC(=O)CCCC(=O)Oc1ccc(-c2cc(=S)ss2)cc1
pIC50 [1]: 5.34 | pIC50 [2]: < 4.30 | pIC50 [3]: 5.49 | pIC50 [4]: 4.51 | pIC50 [5]: 4.83 | Activity [7]: Active | pIC50 [6]: 5.12
